SENP1 inh = SENP1 (human) catalytic domain inhibition; recombinant SENP1 catalytic domain, CyPet-SUMO1-YPet FRET cleavage; inhibition, % at 10 µM; 0.21% of 360,000 active; AID 624204;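 active means inhibition at least 30% at 10 µM, raw YFP signal under a set limit, fluorescence ratio 0.5 to 1.5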;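 further: 0% = enzyme with DMSO and 100% = no enzyme wells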
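Test system: recombinant human SENP1 catalytic domain, His6-tagged / Medium: pH 8 Tris buffer with EDTA, NaCl, BME, BSA, NP40, catalase / Also added: SUMO1 FRET substrate flanked by Cypet and Ypet, 25 nM / Times: 50 min reaction at room temperature / Signal: FRET, CFP and YFP emission / Control set: no-enzyme low control and enzyme-plus-DMSO high control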
SENP8 block-1 = SENP8 (human) protease inhibition | Q96LD8 | 0.64% of 360,000 active | inhibition, % at 20 µM | recombinant SENP8, Nedd8 substrate fluorescence | AID 602440; in the data active means inhibition mostly above about 40%, no sharp cut-off; inactive means mostly below about 27%
SENP8 block-2 = inhibitors of human SENP8 protease; AID 2540; inhibition, % at 10 µM; purified SENP8, Z-RLRGG-aminoluciferin cleavage, luminescence; 1.2% of 330,000 active; Q96LD8; in the data active means inhibition above about 50%
SENP7 block = SENP7 protease inhibition | Q9BQF6 | recombinant SENP7, Z-RLRGG-aminoluciferin luminescence, 40 min | inhibition, % at 5 µM | 1.5% of 330,000 active | AID 434973;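 active means inhibition above about 50% at the single test dose, limit read from the data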;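 further: plate controls were DMSO with enzyme for no effect and no enzyme buffer wells for full effect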
CendR NRP1 mod = alters CendR peptide binding to human NRP-1; O14786; FAM-RPARPAR peptide binding to NRP-1, fluorescence polarization; inhibition, % at 25 µM; 0.85% of 360,000 active; AID 602438;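 active means inhibition or corrected inhibition above about 18%, plus a signal ratio from 0.5 to 1.5, limit read from the data, passing the limit was not always enough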
SENP6 inh = SENP6 protease inhibition | 1.8% of 330,000 active | Recombinant SENP6 catalytic domain, aminoluciferin luminescence | inhibition, % at 10 µM | Q9GZR1;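 active means inhibition above about 50% at the single tested dose, limit read from the data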;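 further: plate controls were DMSO wells with enzyme for no effect and DMSO wells lacking enzyme for full effect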
Target sequence (Q9GZR1 628-1112 limits assumed): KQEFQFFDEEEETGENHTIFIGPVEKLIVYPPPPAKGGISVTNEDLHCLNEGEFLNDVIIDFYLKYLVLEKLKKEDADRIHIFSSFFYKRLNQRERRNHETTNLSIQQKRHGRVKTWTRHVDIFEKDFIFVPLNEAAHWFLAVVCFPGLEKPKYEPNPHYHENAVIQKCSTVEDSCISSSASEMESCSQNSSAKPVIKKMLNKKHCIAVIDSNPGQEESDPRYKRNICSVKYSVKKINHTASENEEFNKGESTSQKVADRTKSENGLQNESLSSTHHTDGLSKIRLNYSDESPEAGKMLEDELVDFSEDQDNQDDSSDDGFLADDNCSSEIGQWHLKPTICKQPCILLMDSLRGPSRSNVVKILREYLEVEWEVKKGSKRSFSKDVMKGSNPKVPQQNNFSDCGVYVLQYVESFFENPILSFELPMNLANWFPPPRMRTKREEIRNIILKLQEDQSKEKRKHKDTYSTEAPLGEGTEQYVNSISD
* = called active by the depositor; . = not tested or not shown. Rows were chosen to be rich in hits. Some 3.3% of all compounds tested hit in one or more screens of this group.

SMILES	SENP1 inh	SENP8 block-1	SENP8 block-2	SENP7 block	CendR NRP1 mod	SENP6 inh
CCc1ccc(NC(=O)CCc2c(C)nn(-c3ccc(N4CCOCC4)nn3)c2C)cc1	1	-24	0	1	7	-4
O=C(O)c1ccc(N=Nc2c(O)[nH]c3cc(Cl)ccc23)cc1	-36	37	95*	97*	-64	97*
Cc1c(NC(=O)CSc2nc(N)cc(N)n2)c(=O)n(-c2ccccc2)n1C	2	11	-8	-2	20*	-10
Cc1cc(Cl)ccc1C(O)c1ncc(-c2ccc(Cl)cc2)[nH]1 (stereo unspecified)	1	-2	.	.	-2	.
CCOC(=O)c1cccc(N2CC3CNC(=O)C2(C(=O)OC)N3C)c1 (stereo unspecified)	2	-430	6	-3	21*	-19
O=C(c1ccc(Cn2c(=O)[nH]c3ccccc3c2=O)cc1)N1CCN(c2ccc(Cl)cc2)CC1	0	10	-2	-9	25*	-21
Cc1cccc(NC(=S)N/N=C/c2ccc(Cl)c([N+](=O)[O-])c2)c1	1	14	8	1	27*	-8
CC(=O)Nc1ccc(C2=NN(C)C(=NCc3ccccc3)SC2)cc1	-4	3	-2	9	30*	11
Cc1cc(C=O)c(C)n1-c1ccc(N2CCCCC2)c([N+](=O)[O-])c1	-1	32	2	6	41*	-7
COc1ccc(Nc2cc(C)nc3ccc(OC)cc23)cc1	-1	-5	-13	-12	29*	-8
O=C(NCc1cccs1)C1CCCN1C(=O)Nc1cccc(F)c1 (stereo unspecified)	3	6	8	11	-30	21
COc1nc(-c2ccccc2)c2cc(C)ccc2n1	-2	-424	-11	9	2	-1
CCN(C(=O)COC(=O)CCC(=O)c1cccs1)c1ccccc1	0	-3	-3	6	0	-9
Cc1cccc(NC(=O)c2ncn3c2C(=O)N[C@H](C)C3)c1	4	21	.	.	8	.
Oc1c(Br)cc(C=Nc2ccc3nc(-c4ccccc4)[nH]c3c2)c(O)c1Br	.	.	29	9	.	-24
Cc1ccc(S(=O)(=O)/N=C2\C(=O)c3ccccc3C([O-])=C2n2cc[n+](CCC(C)C)c2)cc1	2	84*	25	30	31*	38
C#CCNC(=O)C1=C[C@@H](C2CCCCC2)C[C@@H](OCc2ccc(CO)cc2)O1	-1	6	-9	6	28*	-20
CC(OC(=O)C1CCCC1)C(=O)Nc1ncc(Cl)cc1Cl (stereo unspecified)	1	-24	7	-4	22*	-5
COc1ccc(CC2=C(O)c3ccccc3C(=O)C2=O)cc1	0	68*	16	15	4	13
CC1CCCC(N2C(=O)NC(NC(=O)c3ccco3)(C(F)(F)F)C2=O)C1C (stereo unspecified)	1	11	-2	-10	28*	-21
COCCNC(=O)C1CCCN(Cc2cccc(C#N)c2)CC1 (stereo unspecified)	0	35	.	.	0	.
COc1ccccc1CCn1cnc(Cc2ccccc2)c1C(C)C	-10	-20	.	.	-12	.
O=C1C2C3C=CC(C3)C2C(=O)N1CNc1ccc(O)cc1 (stereo unspecified)	.	.	13	18	.	72*
Cc1ccc(C(=O)NN2C(=O)/C(=C/c3cccn3C)SC2=S)cc1	-58	28	-1	8	-46	-15
N#Cc1ccc(CSc2nnc(-c3ccncc3)o2)cc1	-1	-1	-3	-1	8	1
SMILES	SENP1 inh	SENP8 block-1	SENP8 block-2	SENP7 block	CendR NRP1 mod	SENP6 inh
CCN(CC)c1ncnc2c1ncn2[C@H]1CN(Cc2ccc3c(c2)OCO3)C[C@@H](CO)O1	1	3	.	.	-3	.
CCOC(=O)C1=NN(C(=O)c2ccc(C)cc2)C(O)(c2ccc(Cl)cc2)C1 (stereo unspecified)	31*	20	5	-1	-4	-1
C=CCN1C(=O)/C(=C2\SC(N3CCOCC3)=NC2=O)c2cc(Br)ccc21	3	41*	-13	-9	-15	-8
Cc1cccc(Nc2n[nH]c(=S)s2)c1C	-2	14	6	1	-4	4
CCOC(=O)C1=CNS(=O)(=O)NC1c1ccccc1 (stereo unspecified)	-1	-239	.	0	-2	.
O=C(COC(=O)c1cccnc1Cl)NC1CCCCC1	-2	6	11	0	0	-2
Cc1cc(C)nc(Nc2nc(=O)c3ccccc3s2)n1	-2	20	-11	3	21*	3
COc1ccc(S(=O)(=O)N2CCC(C(=O)N[C@@H](C)C(=O)NCc3ccco3)CC2)cc1	2	21	.	.	-6	.
O=C1/C(=C\c2ccc(-c3ccccc3Cl)o2)SC(=S)N1CC1CCCO1 (stereo unspecified)	-21	44*	-18	5	-63	9
COc1cccc(CNc2ccccn2)c1O	0	20	4	3	8	10
COc1cccc(C(=O)N2N=C(c3ccccc3)CC2(O)C(F)(F)F)c1 (stereo unspecified)	-3	6	-10	-6	27*	-7
O=C(CSc1nc2ccccc2n1Cc1ccccc1Cl)N/N=C/c1ccccc1C(=O)O	1	27	-6	5	40*	11
COc1ccc(/C=C/c2nnc(NC(C)=O)s2)cc1	-75	-442	38	40	-16	37
Cc1ccc(NC(=O)Nc2cccc(Cl)c2)c(C(=O)O)c1	3	-367	73*	69*	9	45
COC(=O)Nc1nnc(/C=C/c2ccc(OC)cc2)s1	-25	-400	37	-1	1	59*
COc1cccc2c1OC1(N3CCOCC3)CCCCC1C2C[N+](=O)[O-] (stereo unspecified)	3	17	.	.	-2	.
COc1ccc2cc3[n+](cc2c1O)CCc1cc2c(cc1-3)OCO2	-33	-190	.	.	31*	.
Cc1ccc(CNC(=O)CSc2n[nH]c(N)n2)cc1	3	26	5	0	24*	-6
COC(=O)c1c(C(=O)OC)c(-c2ccccc2)n2c1CCC2	1	14	-5	5	38*	-4
Cc1ccc(NC(=O)Nc2ccc(F)c(Cl)c2)cc1	3	24	1	34	-1	0
COc1ccc(-c2nc(CCl)cs2)cc1	2	-35	27	8	-18	21
NC(=O)C(c1ccc(Cl)cc1)c1ncc(C(F)(F)F)cc1Cl (stereo unspecified)	2	6	0	6	11	-11

Compound activity deposited in PubChem BioAssay by Sanford-Burnham Center for Chemical Genomics.
